Experimental findings from ChEMBL document CHEMBL1148770, “Conformation-activity relationship of neuropeptide S and some structural mutants: helicity affects their interaction with the receptor” (J Med Chem, 2007) are described below.

One assay deals with T1, Neuropeptide S receptor (Mus musculus, UniProt Q8BZP8).
T1 sequence (Q8BZP8 whole entry): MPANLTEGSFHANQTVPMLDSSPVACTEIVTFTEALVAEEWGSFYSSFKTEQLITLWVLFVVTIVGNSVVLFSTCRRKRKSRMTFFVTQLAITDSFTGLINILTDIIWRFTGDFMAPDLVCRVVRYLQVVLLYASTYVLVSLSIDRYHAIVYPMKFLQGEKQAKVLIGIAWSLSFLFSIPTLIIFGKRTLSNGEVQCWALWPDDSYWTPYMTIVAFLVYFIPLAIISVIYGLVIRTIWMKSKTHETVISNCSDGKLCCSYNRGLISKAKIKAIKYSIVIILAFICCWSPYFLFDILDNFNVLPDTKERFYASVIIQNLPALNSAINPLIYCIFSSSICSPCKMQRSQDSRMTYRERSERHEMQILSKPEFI
Description: Agonist activity at mouse recombinant NPSR expressed in HEK293 cells assessed as calcium mobilization. The format is functional, cell-based. The procedure, abridged:
(§1)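 HEK293 cells stably expressing mouse NPSR, grown in DMEM/10% FBS/2 mM glutamine/hygromycin at 37 °C, 5% CO2. Seeded 50,000 cells/well on poly-D-lysine; next day loaded 30 min at 37 °C with 3 µM Fluo-4 AM, 2.5 mM probenecid, 0.01% pluronic acid. Read in HBSS/20 mM HEPES/probenecid/Brilliant Black at ≈22 °C on FlexStation; peak fluorescence change as % baseline; logistic fit; ≥4 experiments in duplicate.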
A general note: Calcium assays in cells follow changes in intracellular calcium, usually with a dye or a luminescent sensor.

Assay [1] concerns the target T2, Neuropeptide S receptor (Mus musculus) (UniProt Q8BZP8).
T2 sequence (whole entry): T1 sequence (Q8BZP8 whole entry)
Kind of assay: Agonist activity at mouse recombinant NPSR expressed in HEK293 cells assessed as calcium mobilization relative to baseline. The format is functional, cell-based. The essentials: as §1

Molecules are shown by their SMILES. pEC50: −log10 of the molar value. Square brackets hold non-standard residues; d marks the D form. Peptide text beside a SMILES is read from it. Aib = CC(C)(N)C(=O)O

For orientation: pEC50 means the EC50 on a negative log10 scale, so that one unit is a factor of ten. Usually Emax stands for the size of the effect at its maximum, as opposed to the concentration needed. For `CSCC[C@H](NC(=O)[C@@H](C)NC(=O)[C@@H](NC(=O)CNC(=O)[C@@H](NC(=O)CNC(=O)[C@H](CC(N)=O)NC(=O)[C@H](CCCNC(=N)N)NC(=O)[C@H](Cc1ccccc1)NC(=O)[C@@H](N)CO)C(C)C)[C@@H](C)O)C(=O)N[C@@H](CCCCN)C(=O)N[C@@H](CCCCN)C(=O)N[C@H](C(=O)N[C@@H](CO)C(=O)N[C@@H](Cc1ccccc1)C(=O)N[C@@H](CCC(N)=O)C(=O)N[C@@H](CCCNC(=N)N)C(=O)N[C@@H](C)C(=O)N[C@@H](CCCCN)C(=O)N[C@@H](CO)C(=O)O)[C@@H](C)O`, the pEC50 at Neuropeptide S receptor is 7.67. The Emax in assay [1] stood at 172%.

In the case of `CSCC[C@H](NC(=O)CNC(=O)[C@@H](NC(=O)[C@@H](C)NC(=O)[C@@H](NC(=O)CNC(=O)[C@H](CC(N)=O)NC(=O)[C@H](CCCNC(=N)N)NC(=O)[C@H](Cc1ccccc1)NC(=O)[C@@H](N)CO)C(C)C)[C@@H](C)O)C(=O)N[C@@H](CCCCN)C(=O)N[C@@H](CCCCN)C(=O)N[C@H](C(=O)N[C@@H](CO)C(=O)N[C@@H](Cc1ccccc1)C(=O)N[C@@H](CCC(N)=O)C(=O)N[C@@H](CCCNC(=N)N)C(=O)N[C@@H](C)C(=O)N[C@@H](CCCCN)C(=O)N[C@@H](CO)C(=O)O)[C@@H](C)O`, at Neuropeptide S receptor, the pEC50 was 7.63. For the same molecule, the Emax in assay [1] worked out at 164%.

As to `CSCC[C@H](NC(=O)CNC(=O)[C@@H](NC(=O)[C@H](C)NC(=O)[C@@H](NC(=O)CNC(=O)[C@H](CC(N)=O)NC(=O)[C@H](CCCNC(=N)N)NC(=O)[C@H](Cc1ccccc1)NC(=O)[C@@H](N)CO)C(C)C)[C@@H](C)O)C(=O)N[C@@H](CCCCN)C(=O)N[C@@H](CCCCN)C(=O)N[C@H](C(=O)N[C@@H](CO)C(=O)N[C@@H](Cc1ccccc1)C(=O)N[C@@H](CCC(N)=O)C(=O)N[C@@H](CCCNC(=N)N)C(=O)N[C@@H](C)C(=O)N[C@@H](CCCCN)C(=O)N[C@@H](CO)C(=O)O)[C@@H](C)O`, the Emax in assay [1] was 129%.

On to `CSCC[C@H](NC(=O)[C@H](C)NC(=O)[C@@H](NC(=O)[C@H](C)NC(=O)[C@@H](NC(=O)CNC(=O)[C@H](CC(N)=O)NC(=O)[C@H](CCCNC(=N)N)NC(=O)[C@H](Cc1ccccc1)NC(=O)[C@@H](N)CO)C(C)C)[C@@H](C)O)C(=O)N[C@@H](CCCCN)C(=O)N[C@@H](CCCCN)C(=O)N[C@@H](C)C(=O)N[C@@H](CO)C(=O)N[C@@H](Cc1ccccc1)C(=O)N[C@@H](CCC(N)=O)C(=O)N[C@@H](CCCNC(=N)N)C(=O)N[C@@H](C)C(=O)N[C@@H](CCCCN)C(=O)N[C@@H](CO)C(=O)O` (H-SFRNGVATAMKKASFQRAKS-OH), for which the Emax in assay [1] is 69%.

As for `CSCC[C@H](NC(=O)CNC(=O)[C@@H](NC(=O)C(C)(C)NC(=O)[C@@H](NC(=O)CNC(=O)[C@H](CC(N)=O)NC(=O)[C@H](CCCNC(=N)N)NC(=O)[C@H](Cc1ccccc1)NC(=O)[C@@H](N)CO)C(C)C)[C@@H](C)O)C(=O)N[C@@H](CCCCN)C(=O)N[C@@H](CCCCN)C(=O)N[C@H](C(=O)N[C@@H](CO)C(=O)N[C@@H](Cc1ccccc1)C(=O)N[C@@H](CCC(N)=O)C(=O)N[C@@H](CCCNC(=N)N)C(=O)N[C@@H](C)C(=O)N[C@@H](CCCCN)C(=O)N[C@@H](CO)C(=O)O)[C@@H](C)O` (H-SFRNGV[Aib]TGMKKTSFQRAKS-OH), in assay [1], the Emax was found to be 14%.

Regarding `CSCC[C@H](NC(=O)CNC(=O)[C@@H](NC(=O)CNC(=O)[C@@H](NC(=O)CNC(=O)[C@@H]1CCCN1C(=O)[C@H](CCCNC(=N)N)NC(=O)[C@H](Cc1ccccc1)NC(=O)[C@@H](N)CO)C(C)C)[C@@H](C)O)C(=O)N[C@@H](CCCCN)C(=O)N[C@@H](CCCCN)C(=O)N[C@H](C(=O)N[C@@H](CO)C(=O)N[C@@H](Cc1ccccc1)C(=O)N[C@@H](CCC(N)=O)C(=O)N[C@@H](CCCNC(=N)N)C(=O)N[C@@H](C)C(=O)N[C@@H](CCCCN)C(=O)N[C@@H](CO)C(=O)O)[C@@H](C)O` (H-SFRPGVGTGMKKTSFQRAKS-OH), the pEC50 on Neuropeptide S receptor was 6.80.
